Experimental findings from ChEMBL document CHEMBL4414587 (J Med Chem, 2019) are described below.

For one series, the species on record is Homo sapiens. Nature of the series: Selectivity ratio of Ki for displacement of [3H]N-methylspiperone from human D2L receptor expressed in HEK293 cell membranes to Ki for displacement of [3H]N-methylspiperone from human D3 receptor expressed in HEK293 cell membranes. (Displacement assays read how much labelled ligand stays bound in the presence of the test substance.)

Series [1] in a line: Metabolic stability in rat liver microsomes assessed as parent compound remaining at 10 uM measured after 60 mins in presence of NADPH regenerating system by LC/MS/MS analysis. In kind it is ADME, Microsome. To be noted: read-out: Stability. In outline:
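Compound at 10 μM final was incubated with rat liver microsomes at 0.5 mg/mL in 100 mM potassium phosphate, pH 7.4, with an NADPH regenerating system. Buprenorphine served as positive control. Parent disappearance was followed by LC/MS/MS, and percent remaining was reported at 60 min. Reactions were run in triplicate.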

The target in series [2] is T1, D(3) dopamine receptor (Homo sapiens, UniProt P35462). Nature of the series: Agonist activity at human D3 receptor expressed in CHO cells assessed as stimulation of quinpirole-induced mitogenesis relative to control. The class given is cell-based. On the set-up: concentration or dose not given beside the values.
Series [3] concerns the target T1, D(3) dopamine receptor. Nature of the series: Agonist activity at human D3 receptor expressed in CHO cells assessed as stimulation of quinpirole-induced mitogenesis. The class given is cell-based.
Series [4] can be described thus: AUC (0 to t) in Long-Evans rat brain at 10 mg/kg, po measured up to 24 hrs by LC/MS/MS analysis. In kind it is ADME, organism-based. The following applies: in vivo.
For series [5], the target named is T2, 5-hydroxytryptamine receptor 1A (Homo sapiens) (UniProt P08908).
T2 sequence (whole entry): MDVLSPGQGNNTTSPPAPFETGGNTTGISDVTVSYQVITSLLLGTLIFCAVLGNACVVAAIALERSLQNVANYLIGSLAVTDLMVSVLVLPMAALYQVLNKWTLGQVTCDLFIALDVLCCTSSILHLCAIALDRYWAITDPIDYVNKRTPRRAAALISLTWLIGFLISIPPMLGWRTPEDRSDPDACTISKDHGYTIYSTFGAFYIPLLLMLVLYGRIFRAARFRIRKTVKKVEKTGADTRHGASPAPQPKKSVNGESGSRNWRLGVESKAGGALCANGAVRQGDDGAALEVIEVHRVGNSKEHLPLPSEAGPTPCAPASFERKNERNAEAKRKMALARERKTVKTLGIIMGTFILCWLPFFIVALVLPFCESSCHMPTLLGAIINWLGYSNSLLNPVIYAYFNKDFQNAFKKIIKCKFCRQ
Nature of the series: Agonist activity at 5-HT1A receptor (unknown origin) assessed as stimulation of [35S]GTPgammaS binding relative to control. The class given is functional. (In general: GTPγS is a poorly hydrolysed GTP analogue; its binding reports G protein activation.)

The nature of series [6]: Tmax in Long-Evans rat plasma at 10 mg/kg, po measured up to 24 hrs by LC/MS/MS analysis. In kind it is ADME, organism-based.
Series [7] is described as follows: Tmax in Long-Evans rat brain at 10 mg/kg, po measured up to 24 hrs by LC/MS/MS analysis. The class given is ADME, organism-based.
A short description of series [8]: Cmax in Long-Evans rat brain at 10 mg/kg, po measured up to 24 hrs by LC/MS/MS analysis. The class given is ADME, organism-based. More on the design: dose 10 mg/kg, route oral. To be noted: in vivo.
Series [9] is described as follows: AUC (0 to t) in Long-Evans rat plasma at 10 mg/kg, po measured up to 24 hrs by LC/MS/MS analysis. On the set-up: time < 24 hr, dose 10 mg/kg, route oral. The class given is ADME, organism-based.
The target in a further series is D(2) dopamine receptor (Homo sapiens, UniProt P14416). Put plainly: Displacement of [3H]N-methylspiperone from human D2L receptor expressed in HEK293 cell membranes measured after 60 mins by scintillation counting method. An outline of the steps:
(§1)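 Membranes from HEK293 cells stably expressing human D2L or D3 were used at 20 μg protein/well in EBSS buffer, pH 7.4, with 0.4 nM [3H]N-methylspiperone. Compounds were run as 10 half-log dilutions in triplicate for 1 h at rt, with nonspecific binding defined by 10 μM (+)-butaclamol. Reactions were filtered onto GF/B and counted by scintillation.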

Series [10] has as its target T1, D(3) dopamine receptor. Put plainly: Displacement of [3H]N-methylspiperone from human D3 receptor expressed in HEK293 cell membranes measured after 60 mins by scintillation counting method. An outline of the steps: as §1
Series [11] in a line: Cmax in Long-Evans rat plasma at 10 mg/kg, po measured up to 24 hrs by LC/MS/MS analysis. In kind it is ADME, organism-based. On the set-up: dose 10 mg/kg, route oral.
In series [12] the target is T3, 5-hydroxytryptamine receptor 2C (Homo sapiens, UniProt P28335).
T3 sequence (P28335 whole entry): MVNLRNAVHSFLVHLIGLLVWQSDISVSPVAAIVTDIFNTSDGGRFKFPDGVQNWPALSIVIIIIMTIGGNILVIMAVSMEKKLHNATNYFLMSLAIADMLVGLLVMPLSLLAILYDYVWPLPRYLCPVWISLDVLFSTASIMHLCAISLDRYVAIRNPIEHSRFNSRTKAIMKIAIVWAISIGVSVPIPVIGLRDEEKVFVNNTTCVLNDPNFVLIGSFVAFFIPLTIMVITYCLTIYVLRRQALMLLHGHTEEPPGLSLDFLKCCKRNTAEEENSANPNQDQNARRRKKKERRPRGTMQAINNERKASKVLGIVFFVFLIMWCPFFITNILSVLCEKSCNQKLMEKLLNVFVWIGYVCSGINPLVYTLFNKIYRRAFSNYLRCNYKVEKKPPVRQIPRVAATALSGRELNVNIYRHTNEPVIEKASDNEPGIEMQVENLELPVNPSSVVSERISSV
Put plainly: Displacement of [125I] DOI from 5HT2C receptor (unknown origin).

The structures appear in SMILES notation. Where only a bound is given, the exact number is not on record here.

The EC50 is the concentration at which the effect is half-maximal. What is called Tmax is the time from dosing to the highest level. Usually AUC(0-t) stands for exposure summed from dosing to a finite time, without extrapolation to infinity. As usually defined, the Ki is a dissociation constant, usually derived from enzyme kinetics or from competition with a known ligand.

T1 sequence (P35462 whole entry): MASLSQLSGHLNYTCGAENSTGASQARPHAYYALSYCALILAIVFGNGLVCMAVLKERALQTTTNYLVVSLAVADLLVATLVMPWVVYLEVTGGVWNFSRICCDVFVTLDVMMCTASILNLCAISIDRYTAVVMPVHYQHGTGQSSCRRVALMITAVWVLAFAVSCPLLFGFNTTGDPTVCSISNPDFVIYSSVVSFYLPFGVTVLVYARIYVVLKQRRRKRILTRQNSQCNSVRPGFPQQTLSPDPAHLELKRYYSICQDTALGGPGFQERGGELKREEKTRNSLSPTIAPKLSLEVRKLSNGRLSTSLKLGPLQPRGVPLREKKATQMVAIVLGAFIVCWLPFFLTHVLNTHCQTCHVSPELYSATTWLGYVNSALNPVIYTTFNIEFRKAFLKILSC
D(2) dopamine receptor, sequence (P14416 whole entry): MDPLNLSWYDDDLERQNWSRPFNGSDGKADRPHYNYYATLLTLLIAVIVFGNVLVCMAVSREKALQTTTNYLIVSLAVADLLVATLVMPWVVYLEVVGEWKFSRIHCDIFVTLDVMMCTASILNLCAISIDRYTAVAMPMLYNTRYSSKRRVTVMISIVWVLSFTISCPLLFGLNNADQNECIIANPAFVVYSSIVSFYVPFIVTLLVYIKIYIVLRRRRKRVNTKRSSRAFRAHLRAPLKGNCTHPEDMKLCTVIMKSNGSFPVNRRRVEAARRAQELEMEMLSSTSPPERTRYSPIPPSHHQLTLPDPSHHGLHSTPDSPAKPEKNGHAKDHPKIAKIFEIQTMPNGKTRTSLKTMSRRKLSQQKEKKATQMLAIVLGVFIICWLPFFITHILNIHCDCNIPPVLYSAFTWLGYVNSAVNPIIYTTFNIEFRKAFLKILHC

`CCc1cccc(N2CCN(C[C@H](F)CCNC(=O)c3cc4ccccc4[nH]3)CC2)c1Cl`: the Ratio Ki in the series listed under Homo sapiens is 215. Moreover, the remaining at 1 h, 10 µM in series [1] was 57 to 70%.
As for `CCc1cc(Cl)c(OC)c(N2CCN(CC(F)CCNC(=O)c3cc4ccccc4o3)CC2)c1` (stereo not drawn), the Ratio Ki in the series listed under Homo sapiens was determined as 108. In addition, the remaining at 1 h, 10 µM in series [1] worked out at 12%. Besides, the Activity at D(3) dopamine receptor [2] amounted to 5.1%. Moreover, the EC50 at D(3) dopamine receptor [3] was greater than 4 µM.
Turning to `CCc1cc(Cl)c(OC)c(N2CCN(CC(O)CCNC(=O)c3ccc4c(c3)OCO4)CC2)c1` (stereo not drawn), the Ratio Ki in the series listed under Homo sapiens was 15.
`CCc1cccc(N2CCN(C[C@@H](O)CCNC(=O)c3cc4ccccc4[nH]3)CC2)c1Cl`: the AUCt in series [4] stood at 16665 pmol·h/g. Moreover, the Activity in series [5] was 69%. In series [1], the remaining at 1 h, 10 µM fell in the range of 57 to 86%. The time to peak (Tmax) in series [6] and in series [7] was 2 h throughout. The compound also yielded a Cmax in series [8] of 2670 to 3670 pmol/g.
Consider `CCc1cccc(N2CCN(C[C@@H](F)CCNC(=O)c3cc4ccccc4[nH]3)CC2)c1Cl`, for which the Ratio Ki in the series filed under Homo sapiens came out at 1060. Besides, the remaining at 1 h, 10 µM in series [1] lay within 57 to 70%.
Take `CCc1cc2c(cc1N1CCN(CC(O)CCNC(=O)c3cc4ccccc4o3)CC1)OCO2` (stereo not drawn): the Ratio Ki in the series listed under Homo sapiens worked out at 61.
For the compound `CCc1cc(Cl)c(OC)c(N2CCN(CC(O)CCNC(=O)c3cc4ccccc4[nH]3)CC2)c1` (racemic), the remaining at 1 h, 10 µM in series [1] is 57 to 86%.
Regarding `CCc1cc(Cl)c(OC)c(N2CCN(C[C@H](F)CCNC(=O)c3cc4ccccc4[nH]3)CC2)c1`, in the series filed under Homo sapiens, the Ratio Ki was found to be 1650. Moreover, the remaining at 1 h, 10 µM in series [1] lay in the range of 57 to 70%.
Compound `CCc1cc(Cl)c(OC)c(N2CCN(C[C@@H](O)CCNC(=O)c3cc4ccccc4[nH]3)CC2)c1` registered an AUCt in [4] of 4360 pmol·h/g. In series [1], the remaining at 1 h, 10 µM was 57 to 86%. Further, the AUC(0-t) at 24 h in [9] was found to be 1.07 µM·h. The Tmax in [7] worked out at 4 h. Also, on D(3) dopamine receptor [2], the Activity was 17%. This compound returned a Cmax in [8] of 959.9 pmol/g.
Turning to `CCc1cccc(N2CCN(CC(O)CCNC(=O)c3ccc4c(c3)OCO4)CC2)c1Cl` (stereo not drawn), the Ki worked out at 424 nM at D(2) dopamine receptor and 3.02 nM on D(3) dopamine receptor [10]. In addition, the Ratio Ki in the series filed under Homo sapiens is 140.
With `CCc1cccc(N2CCN(CC(F)CCNC(=O)c3cc4ccccc4[nH]3)CC2)c1Cl` (racemic), in the series filed under Homo sapiens, the Ratio Ki was found to be 327. In series [1], the remaining at 1 h, 10 µM turned out to be 38%. The Activity at D(3) dopamine receptor [2] turned out to be 5.4%. For the same compound, the half-maximal effective concentration (EC50) at D(3) dopamine receptor [3] is greater than 6.8 µM.
Compound `CCc1cccc(N2CCN(C[C@H](O)CCNC(=O)c3cc4ccccc4[nH]3)CC2)c1Cl` had an AUCt in series [4] of 21600 pmol·h/g. Also, the Activity in [5] came out at 74%. Besides, the remaining at 1 h, 10 µM in series [1] was in the range of 57 to 86%. In addition, the time to peak (Tmax) in series [6] and in series [7] was 2 h throughout. Besides, the values for the Cmax in series [11] and in series [8] were 291 to 306 nM and 3850 pmol/g, respectively.
The compound `CCc1cc(Cl)c(OC)c(N2CCN(C[C@H](O)CCNC(=O)c3cc4ccccc4[nH]3)CC2)c1` returned an AUCt in series [4] of 8412 pmol·h/g. Also, the remaining at 1 h, 10 µM in series [1] lay within 57 to 86%. For the same compound, the AUC(0-t) at 24 h in [9] was 2.2 µM·h. In series [7], the time of peak concentration (Tmax) was determined as 4 h. Further, the Activity at D(3) dopamine receptor [2] was determined as 17.7%. This compound also gave a Cmax in series [8] of 1796.6 pmol/g.
Consider `CCc1cc(Cl)c(OC)c(N2CCN(CC(F)CCNC(=O)c3cc4ccccc4[nH]3)CC2)c1` (racemic), for which the inhibitory constant (Ki) in series [12] was greater than 8.9 µM. The Ratio Ki in the series filed under Homo sapiens amounted to 746. The remaining at 1 h, 10 µM in series [1] turned out to be 75%. Further, the Activity on D(3) dopamine receptor [2] is 2.7%. Also, the concentration giving a half-maximal response (EC50) on D(3) dopamine receptor [3] was greater than 5.4 µM.
For `CCc1cccc(N2CCN(CC(O)CCNC(=O)c3cc4ccccc4[nH]3)CC2)c1Cl` (racemic), the remaining at 1 h, 10 µM in [1] lay within 57 to 86%.
With `CCc1cc(Cl)c(OC)c(N2CCN(C[C@@H](F)CCNC(=O)c3cc4ccccc4[nH]3)CC2)c1`, in the series filed under Homo sapiens, the Ratio Ki was 535. Moreover, in series [1], the remaining at 1 h, 10 µM was 57 to 70%.
For `CCc1cccc(N2CCN(CC(F)CCNC(=O)c3cc4ccccc4o3)CC2)c1Cl` (stereo not drawn), the values for the Activity (in [5]; at D(3) dopamine receptor [2]) were 43% and 15.5%, respectively. In addition, the Ratio Ki in the series listed under Homo sapiens was found to be 134. In addition, in series [1], the remaining at 1 h, 10 µM was 34%. Moreover, the EC50 at D(3) dopamine receptor [3] was greater than 7.5 µM.
